Our source for the MIC, MBC and MFC values is ChEMBL document CHEMBL3045677, “Sulfonamide-1,2,4-thiadiazole derivatives as antifungal and antibacterial agents: synthesis, biological evaluation, lipophilicity, and conformational studies” (2010).

For assay [1], the system named is Proteus mirabilis. In words: Antibacterial activity against Proteus mirabilis at […] degC measured after 24 hr by microdilution method. The class given is functional. The method in brief: (§1)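 Bacteria suspended in sterile saline at 1.0×10⁵ CFU/ml and added at 1.0×10⁴ CFU per well to LB broth with compound (1 mg/ml) in 96-well plates. Incubated 24 h at […] °C. MIC was the lowest concentration without visible growth under a binocular microscope. OD 655 nm was read against a blank and a positive control.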
Background: Dilution methods test growth across graded concentrations, often in twofold steps.

Assay [2] relates to Listeria monocytogenes. In words: Antibacterial activity against Listeria monocytogenes NCTC 7973 at […] degC measured after 24 hr by microdilution method. The class given is functional. The settings on record: NCTC 7973, 24 h. An outline of the steps:
as §1

In assay [3] the test system is Pseudomonas aeruginosa. Briefly: Antibacterial activity against Pseudomonas aeruginosa ATCC 27853 at […] degC measured after 72 hr by microdilution method. The class given is functional. The settings on record: ATCC 27853, 72 h. The method in brief:
(§2)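 Bactericidal endpoint: after the 24 h broth microdilution (1.0×10⁴ CFU per well, LB broth, […] °C), wells were serially subcultured into plates of fresh broth and incubated a further 72 h. MBC was the lowest concentration with no visible growth, taken as 99.5% killing of the original inoculum.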

Assay [4] has as its system Staphylococcus aureus. Briefly: Antibacterial activity against Staphylococcus aureus ATCC 6538 at […] degC measured after 72 hr by microdilution method. Type of assay: functional. The settings on record: ATCC 6538, 72 h. The method in brief:
as §2

The subject of assay [5] is Escherichia coli. In words: Antibacterial activity against Escherichia coli ATCC 35210 at […] degC measured after 72 hr by microdilution method. The class given is functional. The settings on record: ATCC 35210, 72 h. An outline of the steps: as §2
In assay [6] the test system is Escherichia coli. Briefly: Antibacterial activity against Escherichia coli ATCC 35210 at […] degC measured after 24 hr by microdilution method. Type of assay: functional. The conditions noted are these: ATCC 35210, 24 h. An outline of the steps: as §1
Assay [7] relates to Bacillus cereus. Briefly: Antibacterial activity against clinical isolate Bacillus cereus at […] degC measured after 72 hr by microdilution method. Type of assay: functional. The method in brief: as §2
The subject of assay [8] is Proteus mirabilis. In words: Antibacterial activity against Proteus mirabilis at […] degC measured after 72 hr by microdilution method. The class given is functional. An outline of the steps: as §2
Assay [9] has as its system Bacillus cereus. Briefly: Antibacterial activity against clinical isolate Bacillus cereus at […] degC measured after 24 hr by microdilution method. Type of assay: functional. The method in brief: as §1
Assay [10] deals with Salmonella typhimurium. In words: Antibacterial activity against Salmonella enterica subsp. enterica serovar TyphimuriumATCC 13311 at […] degC measured after 72 hr by microdilution method. Type of assay: functional, Salmonella enterica subsp. enterica serovar Typhimurium. The settings on record: ATCC 13311, 72 h. The method in brief: as §2
The test system of assay [11] is Listeria monocytogenes. Briefly: Antibacterial activity against Listeria monocytogenes NCTC 7973 at […] degC measured after 72 hr by microdilution method. Type of assay: functional. The settings on record: NCTC 7973, 72 h. An outline of the steps: as §2
Assay [12] concerns Micrococcus flavus. In words: Antibacterial activity against Micrococcus flavus ATCC 10240 at […] degC measured after 24 hr by microdilution method. The class given is functional. The settings on record: ATCC 10240, 24 h. An outline of the steps:
as §1

Assay [13] deals with Staphylococcus aureus. In words: Antibacterial activity against Staphylococcus aureus ATCC 6538 at […] degC measured after 24 hr by microdilution method. The settings on record: ATCC 6538, 24 h. Type of assay: functional. An outline of the steps:
as §1

The subject of assay [14] is Salmonella typhimurium. In words: Antibacterial activity against Salmonella enterica subsp. enterica serovar Typhimurium ATCC 13311 at […] degC measured after 24 hr by microdilution method. The class given is functional. The conditions noted are these: ATCC 13311, 24 h. An outline of the steps: as §1
Assay [15] concerns Micrococcus flavus. Briefly: Antibacterial activity against Micrococcus flavus ATCC 10240 at […] degC measured after 72 hr by microdilution method. The class given is functional. The conditions noted are these: ATCC 10240, 72 h. An outline of the steps:
as §2

In assay [16] the test system is Pseudomonas aeruginosa. Briefly: Antibacterial activity against Pseudomonas aeruginosa ATCC 27853 at […] degC measured after 24 hr by microdilution method. The class given is functional. The conditions noted are these: ATCC 27853, 24 h. The method in brief:
as §1

Assay [17] has as its system Aspergillus fumigatus. Briefly: Antifungal activity against plant isolate Aspergillus fumigatus at 28 degC measured after 72 hr by microdilution method. Type of assay: functional. The method in brief:
(§3)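 Fungi were kept on malt agar at 4 °C. Spores were washed off with sterile 0.85% saline containing 0.1% Tween 80 and adjusted to about 1.0×10⁵ per well. Compounds were dissolved in DMSO (1 mg/ml stock) and serially diluted in malt broth with inoculum in 96-well plates, 72 h at 28 °C, for MIC. MFC came from subculture into fresh broth for a further 72 h at 28 °C.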

The test system of assay [18] is Talaromyces funiculosus. Briefly: Antifungal activity against Talaromyces funiculosus ATCC 36839 at 28 degC measured after 72 hr by microdilution method. The class given is functional. The conditions noted are these: ATCC 36839, 72 h. An outline of the steps:
as §3

The test system of assay [19] is Trichoderma viride. In words: Antifungal activity against Hypocrea rufa IAM 5061 at 28 degC measured after 72 hr by microdilution method. The class given is functional. The settings on record: IAM 5061, 72 h. An outline of the steps: as §3
The subject of assay [20] is Aspergillus niger. In words: Antifungal activity against Aspergillus niger ATCC 6275 at 28 degC measured after 72 hr by microdilution method. Type of assay: functional. The conditions noted are these: ATCC 6275, 72 h. The method in brief:
as §3

The subject of assay [21] is Fulvia fulva. In words: Antifungal activity against Passalora fulva TK5318 at 28 degC measured after 72 hr by microdilution method. The conditions noted are these: TK5318, 72 h. Type of assay: functional. An outline of the steps: as §3
Assay [22] has as its system Aspergillus versicolor. In words: Antifungal activity against Aspergillus versicolor ATCC 11730 at 28 degC measured after 72 hr by microdilution method. Type of assay: functional. The settings on record: ATCC 11730, 72 h. The method in brief:
as §3

Assay [23] has as its system Aspergillus flavus. In words: Antifungal activity against Aspergillus flavus ATCC 9643 at 28 degC measured after 72 hr by microdilution method. Type of assay: functional. The conditions noted are these: ATCC 9643, 72 h. An outline of the steps:
as §3

In assay [24] the test system is Penicillium ochrochloron. In words: Antifungal activity against Penicillium ochrochloron ATCC 9112 at 28 degC measured after 72 hr by microdilution method. The settings on record: ATCC 9112, 72 h. The class given is functional. The method in brief: as §3

Values after ≈ are worked out from the molar mass of the structure shown.

Consider `CC1(C)S[C@@H]2[C@H](NC(=O)[C@H](N)c3ccccc3)C(=O)N2[C@H]1C(=O)O` [AMPICILLIN], for which the MIC (usually the lowest concentration that inhibits growth of the organism) in [1] was determined as 372 µM (≈ 130 µg/mL); in assay [2], 372 µM (≈ 130 µg/mL); in assay [6], 372 µM (≈ 130 µg/mL); in assay [9], 248 µM (≈ 86.7 µg/mL); in assay [12] it was 248 µM (≈ 86.7 µg/mL); in assay [13], 248 µM (≈ 86.7 µg/mL). The figures for the MIC in assay [14] and in [16] were 248 µM (≈ 86.7 µg/mL) and 744 µM (≈ 260 µg/mL), respectively. For the same compound, the MBC (as a rule, the smallest concentration meeting the test's criterion for killing) in assay [3] amounted to 1240 µM (≈ 433 µg/mL); in assay [4] it was 372 µM (≈ 130 µg/mL); in [5], 492 µM (≈ 172 µg/mL); in [7], 372 µM (≈ 130 µg/mL); in assay [8], 492 µM (≈ 172 µg/mL); in [10], 492 µM (≈ 172 µg/mL). In addition, the MBC is 744 µM (≈ 260 µg/mL) in assay [11] and 372 µM (≈ 130 µg/mL) in assay [15].

As to `c1ccc(-c2ccc(C(c3ccccc3)n3ccnc3)cc2)cc1` (centres undefined) [BIFONAZOLE], the MFC (in general, the lowest tested concentration that kills the fungus rather than only halting it) came to 640 µM (≈ 199 µg/mL) in [17]; 800 µM (≈ 248 µg/mL) in [18]; 800 µM (≈ 248 µg/mL) in assay [19]; 640 µM (≈ 199 µg/mL) in assay [20]; 640 µM (≈ 199 µg/mL) in [21]; 640 µM (≈ 199 µg/mL) in [22]. In addition, the MFC in assay [23] and in assay [24] was 640 µM (≈ 199 µg/mL) each time. Moreover, the MIC in [17] is 480 µM (≈ 149 µg/mL); in assay [18], 640 µM (≈ 199 µg/mL); in [19] it was 640 µM (≈ 199 µg/mL); in assay [20], 480 µM (≈ 149 µg/mL); in [21], 320 µM (≈ 99.3 µg/mL); in [22], 320 µM (≈ 99.3 µg/mL). For the same compound, the MIC in assay [23] and in assay [24] was 480 µM (≈ 149 µg/mL) in each case.

In the case of `CC(=O)N1CCN(c2ccc(OCC3COC(Cn4ccnc4)(c4ccc(Cl)cc4Cl)O3)cc2)CC1` (centres undefined) [KETOCONAZOLE], the MFC in assay [17] is 950 µM (≈ 505 µg/mL); in assay [18] it was 950 µM (≈ 505 µg/mL); in [19], 5700 µM (≈ 3030 µg/mL); in assay [20] it was 950 µM (≈ 505 µg/mL); in [21], 950 µM (≈ 505 µg/mL); in assay [22] it was 950 µM (≈ 505 µg/mL). Also, the MFC in assay [23] and in assay [24] was 3800 µM (≈ 2020 µg/mL) throughout. Besides, the MIC in [17] amounted to 380 µM (≈ 202 µg/mL); in assay [18] it was 380 µM (≈ 202 µg/mL); in assay [19], 4750 µM (≈ 2520 µg/mL); in assay [20], 380 µM (≈ 202 µg/mL); in assay [21], 380 µM (≈ 202 µg/mL); in [22], 380 µM (≈ 202 µg/mL). The MIC stood at 2850 µM (≈ 1510 µg/mL) in assay [23] and 3800 µM (≈ 2020 µg/mL) in [24].

Take `CN[C@@H]1[C@H](O[C@H]2[C@H](O[C@H]3[C@H](O)[C@@H](O)[C@H](N=C(N)N)[C@@H](O)[C@@H]3N=C(N)N)O[C@@H](C)[C@]2(O)C=O)O[C@@H](CO)[C@H](O)[C@H]1O` [STREPTOMYCIN]: the MIC in assay [1] turned out to be 172 µM (≈ 100 µg/mL); in assay [2], 258 µM (≈ 150 µg/mL); in [6], 172 µM (≈ 100 µg/mL); in [9] it was 43 µM (≈ 25 µg/mL); in [12] it was 86 µM (≈ 50 µg/mL); in assay [13], 172 µM (≈ 100 µg/mL). Also, the MIC in assay [14] and in [16] was 172 µM (≈ 100 µg/mL) throughout. For the same compound, the MBC in assay [3] was 344 µM (≈ 200 µg/mL); in assay [4], 344 µM (≈ 200 µg/mL); in assay [5] it was 344 µM (≈ 200 µg/mL); in assay [7], 86 µM (≈ 50 µg/mL); in [8], 344 µM (≈ 200 µg/mL); in [10] it was 344 µM (≈ 200 µg/mL). Further, the results for the MBC in [11] and in assay [15] were 516 µM (≈ 300 µg/mL) and 172 µM (≈ 100 µg/mL), respectively.
